Drawing on ChEMBL document CHEMBL1123620, “Renin inhibitors. Statine-containing tetrapeptides with varied hydrophobic carboxy termini” (J Med Chem, 1987), this text covers Ki and IC50 for 4 compounds.

In assay [1] the target is T1, Renin (Homo sapiens, UniProt P00797).
T1 sequence (P00797 whole entry): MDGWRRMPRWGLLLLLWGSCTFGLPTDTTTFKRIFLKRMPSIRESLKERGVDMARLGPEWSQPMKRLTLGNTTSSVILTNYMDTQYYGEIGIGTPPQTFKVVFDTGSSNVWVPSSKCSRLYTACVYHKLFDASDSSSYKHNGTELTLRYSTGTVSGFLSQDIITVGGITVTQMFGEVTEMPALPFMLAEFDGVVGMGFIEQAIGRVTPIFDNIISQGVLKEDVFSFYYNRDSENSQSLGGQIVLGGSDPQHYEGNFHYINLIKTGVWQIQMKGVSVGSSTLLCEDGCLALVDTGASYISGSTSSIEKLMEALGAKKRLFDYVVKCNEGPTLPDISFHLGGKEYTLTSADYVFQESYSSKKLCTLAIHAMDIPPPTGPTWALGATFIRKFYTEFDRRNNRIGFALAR
Briefly: Inhibition of purified human kidney renin, fluorometric assay using a synthetic tetradecapeptide renin substrate at 10e-9 M concentration. In a few lines: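 Purified human kidney renin with synthetic tetradecapeptide substrate, read fluorometrically for peptidal amino termini, at 37°C in 0.10 M citrate phosphate, pH 7.20. Ki from linear I/V vs. [I] plots, assuming competitive inhibition. Estimated error ±20%.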

Another assay concerns the target Renin (Sus scrofa). Kind of assay: Inhibition of hog kidney renin at 10e-9 M concentration. To be noted: read-out: I50.
Assay [2] deals with T1, Renin. Kind of assay: Inhibition of purified human kidney renin, radioimmunoassay using a synthetic tetradecapeptide renin substrate at 10e-9 M concentration.
Assay [3] addresses T1, Renin. Kind of assay: Inhibition of human plasma renin at 10e-9 M concentration. The conditions noted are these: read-out: I50. The procedure, abridged: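 Human plasma renin acting on endogenous plasma angiotensinogen at pH 7.4 (phosphate), 37°C. Renin and substrate levels were not measured. 8-Hydroxyquinoline or phenylmethanesulfonyl fluoride served as angiotensinase inhibitor. Angiotensin I was measured by radioimmunoassay. I50 values were generally reproducible within ±30%.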

The target of assay [4] is T1, Renin. Briefly: Inhibition of purified human kidney renin, radioimmunoassay using the natural substrate partially pure angiotensinogen at 10e-9 M concentration. In a few lines:
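Purified human kidney renin (0.02 ng) with 500 ng partially purified human angiotensinogen (0.08 μM, about 1% pure), 60 min at 37°C in 0.1 M citrate phosphate, pH 7.20. Inhibitor added in 10% methanol or DMF. Quenched by boiling for 1 min.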

In general, Ki refers to the equilibrium dissociation constant of an inhibitor or competing ligand from its target. Higher therefore signals a looser hold on the target. On to `CC(C)CC(NC(=O)[C@H](Cc1c[nH]cn1)NC(=O)[C@H](Cc1ccccc1)NC(=O)OC(C)(C)C)C(O)CC(=O)N[C@@H](CC(C)C)C(=O)NC1CCN(Cc2ccccc2)CC1` (stereo not given in full), for which the Ki on Renin [1] worked out at 0.064 nM; on Renin [2], 0.04 nM; on Renin [4] it was 97 nM. Further, the IC50 at Renin (Sus scrofa) was 280 nM; on Renin [3], 127 nM.
Turning to `CC(C)CC(NC(=O)[C@H](Cc1cnc[nH]1)NC(=O)[C@H](Cc1ccccc1)NC(=O)OC(C)(C)C)C(O)CC(=O)N[C@@H](CC(C)C)C(=O)NC(C)c1ccccc1` (single isomer, unassigned; (+)), the Ki on Renin [1] is 19 nM; on Renin [2], 6 nM; at Renin [4], 100 nM. In addition, the IC50 stood at 14 nM on Renin (Sus scrofa) and 49 nM on Renin [3].
In the same order, the values of `C=C1c2ccccc2CC(NC(=O)[C@H](CC(C)C)NC(=O)CC(O)C(CC(C)C)NC(=O)[C@H](Cc2c[nH]cn2)NC(=O)[C@H](Cc2ccccc2)NC(=O)OC(C)(C)C)c2ccccc21` (stereo not given in full) are 120 nM, 520 nM, 320 nM, 5.8 nM and 569 nM.
As to `CC(C)CC(NC(=O)[C@H](Cc1c[nH]cn1)NC(=O)[C@H](Cc1ccccc1)NC(=O)OC(C)(C)C)C(O)CC(=O)N[C@@H](CC(C)C)C(=O)NC(C)C(O)c1ccccc1` (stereo not given in full), the inhibitory constant (Ki) at Renin [1] is 67 nM; on Renin [2], 36 nM; at Renin [4], 220 nM. Moreover, the IC50 on Renin (Sus scrofa) was found to be 480 nM; at Renin [3], 178 nM.
